Measured values published in ChEMBL document CHEMBL1275435, “A naturally occurring proline-to-alanine amino acid change in Fks1p in Candida parapsilosis, Candida orthopsilosis, and Candida metapsilosis accounts for reduced echinocandin susceptibility” (Antimicrob Agents Chemother, 2008).
Converted amounts (≈) assume the structure as drawn.

What was measured:
[1] = test system: Saccharomyces cerevisiae; assay: Antifungal activity against Saccharomyces cerevisiae BY4742 by CLSI method; format: functional
[2] = test system: Saccharomyces cerevisiae; assay: Antifungal activity against FKS1 deficient Saccharomyces cerevisiae BY4742 by CLSI method; format: functional
[3] = Inhibition of Candida orthopsilosis H10 glucan synthase assessed as [3H]UDPG incorporation
Summary of the method: (§1)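 Cells were grown with vigorous shaking at 30°C to early stationary phase in YPD. Membrane GS was partially purified by product entrapment, using 10-fold more cells for low-activity strains. The polymerization assay was started by adding GS, with drug serially diluted from 0.01 to 10,000 ng/ml. Reactions ran 60 min at 25°C and were stopped on ice. IC50 came from sigmoidal variable-slope fits, as arithmetic means ± SD of three repetitions on three days.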

[4] = Inhibition of Candida albicans M122 glucan synthase assessed as [3H]UDPG incorporation; summary of the method: as §1
[5] = test system: Candida orthopsilosis; assay: Antifungal activity against Candida orthopsilosis 981224 by CLSI method; format: functional; settings: Lodderomyces orthopsilosis
[6] = Inhibition of Candida albicans ATCC 90028 glucan synthase assessed as [3H]UDPG incorporation; summary of the method: as §1
[7] = Inhibition of Candida albicans ATCC 36082 glucan synthase assessed as [3H]UDPG incorporation; summary of the method: as §1
[8] = test system: Candida albicans; assay: Antifungal activity against Candida albicans Sc5314 by CLSI method; format: functional
[9] = Inhibition of Candida parapsilosis ATCC 22019 glucan synthase by assessed as [3H]UDPG incorporation; summary of the method: as §1
[10] = test system: Candida parapsilosis; assay: Antifungal activity against Candida parapsilosis H4 by CLSI method; format: functional; settings: Lodderomyces parapsilosis
[11] = Inhibition of Candida glabrata ATCC 90030 glucan synthase assessed as [3H]UDPG incorporation; set-up: species or system Nakaseomyces glabratus; summary of the method: as §1
[12] = Inhibition of Saccharomyces cerevisiae BY4742 glucan synthase assessed as [3H]UDPG incorporation; summary of the method: as §1
[13] = Inhibition of Saccharomyces cerevisiae BY4742-FKS1P649A mutant glucan synthase assessed as [3H]UDPG incorporation; summary of the method: as §1
[14] = test system: Candida parapsilosis; assay: Antifungal activity against Candida parapsilosis ATCC 22019 by CLSI method; format: functional; settings: Lodderomyces parapsilosis
[15] = Inhibition of Candida glabrata T51916 glucan synthase assessed as [3H]UDPG incorporation; set-up: species or system Nakaseomyces glabratus; summary of the method: as §1
[16] = test system: Candida parapsilosis; assay: Antifungal activity against Candida parapsilosis H5 by CLSI method; format: functional; settings: Lodderomyces parapsilosis
[17] = test system: Candida albicans; assay: Antifungal activity against Candida albicans ATCC 90028 by CLSI method; format: functional
[18] = test system: Nakaseomyces glabratus; assay: Antifungal activity against Candida glabrata ATCC 90030 by CLSI method; format: functional
[19] = test system: Candida metapsilosis; assay: Antifungal activity against Candida metapsilosis am-2006-0113 by CLSI method; format: functional; settings: Lodderomyces metapsilosis
[20] = Inhibition of Candida albicans Sc5314 glucan synthase assessed as [3H]UDPG incorporation; summary of the method: as §1
[21] = Inhibition of Candida parapsilosis H4 glucan synthase assessed as [3H]UDPG incorporation; summary of the method: as §1
[22] = test system: Saccharomyces cerevisiae; assay: Antifungal activity against Saccharomyces cerevisiae BY4742-FKS1P649A mutant by CLSI method; format: functional
Summary of the method: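 Broth microdilution following CLSI M27-A2, run in YPD broth (1% yeast extract, 2% Bacto peptone, 2% dextrose). MICs are geometric means of at least three repetitions on three separate days.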

[23] = test system: Candida orthopsilosis; assay: Antifungal activity against Candida orthopsilosis H10 by CLSI method; format: functional; settings: Lodderomyces orthopsilosis
[24] = Inhibition of Candida metapsilosis am-2006-0113 glucan synthase assessed as [3H]UDPG incorporation; summary of the method: as §1
[25] = test system: Candida albicans; assay: Antifungal activity against Candida albicans ATCC 36082 by CLSI method; format: functional
[26] = Inhibition of Candida metapsilosis 960161 glucan synthase assessed as [3H]UDPG incorporation; summary of the method: as §1
[27] = test system: Candida albicans; assay: Antifungal activity against Candida albicans M122 by CLSI method; format: functional
[28] = Inhibition of Candida parapsilosis H5 glucan synthase assessed as [3H]UDPG incorporation; summary of the method: as §1
[29] = Inhibition of Candida orthopsilosis 981224 glucan synthase assessed as [3H]UDPG incorporation; summary of the method: as §1
[30] = test system: Candida metapsilosis; assay: Antifungal activity against Candida metapsilosis 960161 by CLSI method; format: functional; settings: Lodderomyces metapsilosis
[31] = test system: Nakaseomyces glabratus; assay: Antifungal activity against Candida glabrata T51916 by CLSI method; format: functional

## CC[C@H](C)C[C@H](C)CCCCCCCCC(=O)N[C@H]1C[C@@H](O)[C@@H](NCCN)NC(=O)[C@@H]2[C@@H](O)CCN2C(=O)[C@H]([C@H](O)CCN)NC(=O)[C@H]([C@H](O)[C@@H](O)c2ccc(O)cc2)NC(=O)[C@@H]2C[C@@H](O)CN2C(=O)[C@H]([C@@H](C)O)NC1=O [CASPOFUNGIN]
[1]
  MIC: 0.03 µg/mL (≈ 0.0274 µM)
[2]
  MIC: 0.02 µg/mL (≈ 0.0183 µM)
[3]
  IC50: 0.05816 µg/mL (≈ 0.0532 µM)
  Ki: 0.00429 µg/mL (≈ 0.00392 µM)
[4]
  IC50: 0.07948 µg/mL (≈ 0.0727 µM)
  Ki: 0.292 µg/mL (≈ 0.267 µM)
[5]
  MIC: 0.79 µg/mL (≈ 0.723 µM)
[6]
  IC50: 0.00052 µg/mL (≈ 0.000476 µM)
  Ki: 0.00095 µg/mL (≈ 0.000869 µM)
[7]
  IC50: 0.0006 µg/mL (≈ 0.000549 µM)
  Ki: 0.00046 µg/mL (≈ 0.000421 µM)
[8]
  MIC: 0.4 µg/mL (≈ 0.366 µM)
[9]
  IC50: 0.02121 µg/mL (≈ 0.0194 µM)
  Ki: 0.04799 µg/mL (≈ 0.0439 µM)
[10]
  MIC: 2.24 µg/mL (≈ 2.05 µM)
[11]
  IC50: 0.00312 µg/mL (≈ 0.00285 µM)
[12]
  IC50: 0.06554 µg/mL (≈ 0.0599 µM)
  Ki: 0.18394 µg/mL (≈ 0.168 µM)
[13]
  IC50: 1.32867 µg/mL (≈ 1.22 µM)
  Ki: 1.215 µg/mL (≈ 1.11 µM)
[14]
  MIC: 1.4 µg/mL (≈ 1.28 µM)
[15]
  IC50: 0.1575 µg/mL (≈ 0.144 µM)
  Ki: 0.1945 µg/mL (≈ 0.178 µM)
[16]
  MIC: 2.24 µg/mL (≈ 2.05 µM)
[17]
  MIC: 0.2 µg/mL (≈ 0.183 µM)
[18]
  MIC: 0.1 µg/mL (≈ 0.0915 µM)
[19]
  MIC: 0.79 µg/mL (≈ 0.723 µM)
[20]
  Ki: 0.00297 µg/mL (≈ 0.00272 µM)
[21]
  IC50: 0.07919 µg/mL (≈ 0.0724 µM)
  Ki: 0.00393 µg/mL (≈ 0.00359 µM)
[22]
  MIC: 0.5 µg/mL (≈ 0.457 µM)
[23]
  MIC: 1 µg/mL (≈ 0.915 µM)
[24]
  IC50: 0.04028 µg/mL (≈ 0.0368 µM)
  Ki: 0.0769 µg/mL (≈ 0.0703 µM)
[25]
  MIC: 0.2 µg/mL (≈ 0.183 µM)
[26]
  IC50: 0.02515 µg/mL (≈ 0.023 µM)
  Ki: 0.08045 µg/mL (≈ 0.0736 µM)
[27]
  MIC: 4 µg/mL (≈ 3.66 µM)
[28]
  IC50: 0.01253 µg/mL (≈ 0.0115 µM)
  Ki: 0.00601 µg/mL (≈ 0.0055 µM)
[29]
  IC50: 0.07526 µg/mL (≈ 0.0688 µM)
  Ki: 0.0074 µg/mL (≈ 0.00677 µM)
[30]
  MIC: 1 µg/mL (≈ 0.915 µM)
[31]
  MIC: 2 µg/mL (≈ 1.83 µM)
